Holding throughout (format): functional
Assay [1] is described as follows: Growth inhibition of human Nc37 cells assessed as viable cells at 10^-4 M after 72 hrs relative to control. The settings on record: NC-37, 72 h, read-out: Activity. Summed up: (§1)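 Nc 37 cells come from a normal human buffy coat, RPMI 6410 from the buffy coat of a myeloblastic leukemia patient, and L1210 is mouse leukemia. Cells were grown in RPMI 1640 with 10% fetal calf serum and exposed to compound at 10^-4 M in medium containing 0.5% Me2SO for 72 h. Viable cell number is expressed as percent of 0.5% Me2SO controls and scored as ++ 30-60%, + 60-80%, ± 80-90%, NA 90-110%.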

The nature of assay [2]: Growth inhibition of human RPMI6410 cells assessed as viable cells at 10^-4 M after 72 hrs relative to control. The settings on record: RPMI 6410, 72 h, read-out: Activity. Summed up: as §1
Assay [3] relates to L1210. The assay is described as follows: Growth inhibition of mouse L1210 cells assessed as viable cells at 10^-4 M after 72 hrs relative to control. The conditions noted are these: L1210, 72 h, read-out: Activity. Summed up:
as §1

In assay [4] the test system is L1210. The assay is described as follows: Antitumor activity against mouse L1210 cells allografted in mouse assessed as increase in life span of host.
In assay [5] the test system is L1210. Nature of the assay: Growth inhibition of mouse L1210 cells at 10^-4 M after 72 hrs relative to control. The settings on record: L1210, 72 h, read-out: GI. Summed up:
as §1

The nature of assay [6]: Growth inhibition of human Nc37 cells assessed as viable cells at 10^-5 M after 72 hrs relative to control. The conditions noted are these: NC-37, 72 h, read-out: Activity.
Assay [7] is described as follows: Growth inhibition of human RPMI6410 cells assessed as viable cells at 10^-5 M after 72 hrs relative to control. The settings on record: RPMI 6410, 72 h, read-out: Activity.
In assay [8] the test system is L1210. The assay is described as follows: Growth inhibition of mouse L1210 cells assessed as viable cells at 10^-5 M after 72 hrs relative to control. The conditions noted are these: L1210, 72 h, read-out: Activity.

The structures appear in SMILES notation. Calls of active or inactive are those of the source. No cut-off for these calls is given here.

Regarding `O=C(Nc1cccc2ccccc12)Nc1ncnc2c1ncn2C(=O)Nc1cccc2ccccc12`, the viability at 100 µM in assay [1] is 30%; in assay [2], 30%; in assay [3], greater than 30%. In assay [4], the outcome was inactive.
`CC(OCc1ccccc1)C(NC(=O)n1cnc2c(N)ncnc21)C(=O)OCc1ccccc1` (stereo not drawn): the results for the viability at 100 µM in assay [1], in assay [2] and in assay [3] were 60%, 60% and greater than 30%, respectively. Also, the inhibition of growth at 100 µM in assay [5] was no less than 70%.
Take `CNC(=S)n1cnc2c(N)ncnc21`: the viability at 10 µM is 30% in assay [6], 30% in assay [7] and greater than 30% in assay [8]. The inhibition of growth at 100 µM in assay [5] is no less than 70%. Also, the outcome in assay [4] was inactive.
As for `Nc1ncnc2c1ncn2C(=O)N[C@@H](Cc1ccccc1)C(=O)O`, the viability at 100 µM was 30% in assay [1], 80% in assay [2] and greater than 30% in assay [3]. Also, the inhibition of growth at 100 µM in assay [5] was no less than 70%.
Turning to `CNC(=O)n1cnc2c(N)ncnc21`, the viability at 100 µM in assay [1], in assay [2] and in assay [3] was 30% throughout. Moreover, the viability at 10 µM in assay [6] and in assay [7] was 60% in each case. In addition, in assay [5], the inhibition of growth at 100 µM is no less than 70%. In assay [4], the outcome was inactive.
In the case of `CCCCNC(=O)n1cnc2c(N)ncnc21`, the viability at 100 µM in assay [1] was 30%; in assay [2], 30%; in assay [3] it was greater than 30%. Besides, the inhibition of growth at 100 µM in assay [5] is no less than 70%.
As for `Nc1ncnc2c1ncn2C(=O)NC1CCCCC1`, the viability at 100 µM in assay [1] was 30%; in assay [2] it was 30%; in assay [3], greater than 30%. The inhibition of growth at 100 µM in assay [5] was no less than 70%.
As to `O=C(Nc1ccc(Cl)cc1)Nc1ncnc2c1ncn2[C@@H]1O[C@H](CO)[C@@H](O)[C@H]1O`, the results for the viability at 100 µM in assay [1], in assay [2] and in assay [3] were 30%, 30% and greater than 30%, respectively. For the same compound, the result in assay [4] was inactive.
Take `CCCCNC(=O)Nc1ncnc2[nH]cnc12`: the viability at 100 µM was 60% in assay [1], 60% in assay [2] and 30% in assay [3].
With `CNC(=S)Nc1ncnc2[nH]cnc12`, the viability at 100 µM in assay [1], in assay [2] and in assay [3] was 60% in each case.
`Nc1ncnc2c1ncn2C(=O)Nc1ccccc1F`: the values for the viability at 100 µM in assay [1], in assay [2] and in assay [3] were 90%, 60% and 60%, respectively.
`CCCCNC(=O)Nc1ncnc2c1ncn2C(=O)NCCCC`: the viability at 100 µM in assay [1] turned out to be 90%; in assay [2], 60%; in assay [3] it was 30%.
Taken in the same sequence, the figures for `CCCCNC(=S)Nc1ncnc2[nH]cnc12` were 30%, 60% and 30%.
With `O=C(NCCc1ccccc1Cl)Nc1ncnc2[nH]cnc12`, the values for the viability at 100 µM in assay [1], in assay [2] and in assay [3] were 30%, 60% and 60%, respectively.
Regarding `CN(C(=O)Nc1ccccc1Cl)c1ncnc2c1ncn2C(=O)Nc1ccccc1Cl`, the viability at 100 µM was 90% in assay [1], 60% in assay [2] and 30% in assay [3].
Turning to `Nc1ncnc2c1ncn2C(=O)Nc1ccccc1`, the viability at 100 µM in assay [1] turned out to be 90%; in assay [2], 60%; in assay [3] it was 30%.
For `CNc1ncnc2c1ncn2C(=O)NC(C)(C)C`, the viability at 100 µM in assay [1], in assay [2] and in assay [3] was 60% each time.
For the compound `CCOC(=O)n1cnc2c(NC)ncnc21`, the figures for the viability at 100 µM in assay [1], in assay [2] and in assay [3] were 30%, 30% and 90%, respectively.
In the case of `CN(C(=O)Nc1ccccc1)c1ncnc2c1ncn2C(=O)Nc1ccccc1`, the figures for the viability at 100 µM in assay [1], in assay [2] and in assay [3] were 90%, 60% and 30%, respectively.
The matching figures for `CCOC(=O)CNC(=O)n1cnc2c(N)ncnc21`: 60%, 60% and 30%.
The matching figures for `Cc1ccccc1NC(=O)Nc1ncnc2c1ncn2C(=O)Nc1ccccc1C`: 60%, 90% and 60%.
Take `CC(C)C(NC(=O)n1cnc2c(N)ncnc21)C(=O)OCc1ccccc1` (stereo not drawn): the figures for the viability at 100 µM in assay [1], in assay [2] and in assay [3] were 60%, 30% and 30%, respectively.
With `O=C(Nc1ccc(F)cc1)Nc1ncnc2[nH]cnc12`, the viability at 100 µM in assay [1] was 90%; in assay [2], 90%; in assay [3], 30%.
Turning to `O=C(Nc1ncnc2[nH]cnc12)NC1CCCCC1`, the viability at 100 µM in assay [1], in assay [2] and in assay [3] was 60% in each case.
Take `CNC(=O)Nc1ncnc2c1ncn2C(=O)NC`: the results for the viability at 100 µM in assay [1], in assay [2] and in assay [3] were 90%, 80% and 80%, respectively.
As for `CC(C)(C)NC(=O)n1cnc2c(N)ncnc21`, the viability at 100 µM in assay [1] is 60%; in assay [2], 60%; in assay [3], greater than 30%. Besides, the inhibition of growth at 100 µM in assay [5] is no less than 70%.
Regarding `Nc1ncnc2c1ncn2C(=O)NCC(=O)OCc1ccccc1`, the viability at 100 µM in assay [1] is 60%; in assay [2], 80%; in assay [3], greater than 30%. Moreover, in assay [5], the inhibition of growth at 100 µM is no less than 70%.
Consider `Cc1ccc(NC(=O)Nc2[nH]cnc3ncnc2-3)cc1`, for which the results for the viability at 100 µM in assay [1], in assay [2] and in assay [3] were 90%, 60% and greater than 30%, respectively.
Turning to `CCOC(=O)CNC(=O)N(C)c1ncnc2c1ncn2C(=O)NCC(=O)OCC`, the viability at 100 µM in assay [1] was found to be 90%; in assay [2], 90%; in assay [3], 60%.
As for `CC(C)(C)CNC(=O)Nc1ncnc2c1ncn2[C@@H]1O[C@H](CO)[C@@H](O)[C@H]1O`, the viability at 100 µM in assay [1] stood at 90%; in assay [2], 90%; in assay [3] it was 80%.
For the compound `C=CCNC(=O)n1cnc2c(N)ncnc21`, the viability at 100 µM in assay [1] was 30%; in assay [2], 60%; in assay [3] it was greater than 30%. In assay [5], the inhibition of growth at 100 µM was no less than 70%.

For the origin of these results see ChEMBL document CHEMBL3244233, “Synthesis and biological activities of some N6- and N9-carbamoyladenines and related ribonucleosides” (1977).
